Reference: paper PMC8317952 (ACS catalysis, 2020)
Values joined by “and” are separate entries in the source; they are usually repeats but may differ in a detail not shown here. Equal entries are not always repeated. Structures can show the parent of a compound that is named as a salt. Where two headings read alike, the source gives them in different places.

Tests used:
P450 102A2 (CYP102A2) [1] = assay: Literature: NADPH oxidation and binding with dodecyl sulfate by P450 102A2; assay type: biochemical, B. subtilis; settings: P450 102A2 at 37 °C vs P450BM-3 at 23 °C
P450BM-3 [2] = target: T1, P450BM-3 (Priestia megaterium, UniProt P14779); assay: biochemical; assay type: binding
T1 sequence (P14779 1-1049): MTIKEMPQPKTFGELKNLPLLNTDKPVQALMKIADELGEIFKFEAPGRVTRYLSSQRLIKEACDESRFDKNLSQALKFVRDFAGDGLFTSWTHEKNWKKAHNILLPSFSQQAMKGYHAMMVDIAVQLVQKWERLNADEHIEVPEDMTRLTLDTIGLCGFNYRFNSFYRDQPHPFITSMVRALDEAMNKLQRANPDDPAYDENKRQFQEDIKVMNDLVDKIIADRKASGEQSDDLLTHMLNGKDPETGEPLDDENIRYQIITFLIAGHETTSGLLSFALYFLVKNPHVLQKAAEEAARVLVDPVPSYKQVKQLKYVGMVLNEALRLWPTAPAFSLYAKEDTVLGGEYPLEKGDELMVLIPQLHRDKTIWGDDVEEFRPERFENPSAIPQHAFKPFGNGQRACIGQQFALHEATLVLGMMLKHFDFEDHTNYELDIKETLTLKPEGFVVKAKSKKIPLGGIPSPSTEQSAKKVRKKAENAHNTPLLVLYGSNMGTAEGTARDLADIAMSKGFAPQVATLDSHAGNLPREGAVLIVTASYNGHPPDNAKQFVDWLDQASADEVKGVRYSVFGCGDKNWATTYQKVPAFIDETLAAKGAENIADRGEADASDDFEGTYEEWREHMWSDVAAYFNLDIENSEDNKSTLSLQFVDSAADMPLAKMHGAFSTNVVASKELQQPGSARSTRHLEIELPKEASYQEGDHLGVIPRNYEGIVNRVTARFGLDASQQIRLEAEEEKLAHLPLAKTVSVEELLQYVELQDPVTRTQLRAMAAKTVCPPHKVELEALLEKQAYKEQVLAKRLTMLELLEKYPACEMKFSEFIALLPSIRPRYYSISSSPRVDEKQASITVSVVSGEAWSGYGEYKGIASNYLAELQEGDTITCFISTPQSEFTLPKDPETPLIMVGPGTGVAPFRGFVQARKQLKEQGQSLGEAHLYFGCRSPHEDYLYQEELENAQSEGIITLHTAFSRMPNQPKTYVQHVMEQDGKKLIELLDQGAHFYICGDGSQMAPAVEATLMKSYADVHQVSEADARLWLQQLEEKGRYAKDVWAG

P450BM-3 [3] = target: T1, P450BM-3; assay: Pre-steady-state stopped-flow kinetics of substrate binding; design: species or system Bacillus megaterium; settings: for eigenvalue (λ) of spectral change, single exponential fit: ΔA390
P450BM-3 [4] = target: T1, P450BM-3; assay type: biochemical, Bacillus megaterium; settings: for site of hydroxylation: Jones oxidation, Baeyer-Villiger, LC-MS/MS
P450 102A2 (CYP102A2) [5] = settings: cited from earlier work
P450BM-3 [6] = target: T1, P450BM-3; assay: Steady-state NADPH oxidation; assay type: biochemical, Bacillus megaterium; settings: for Km / kcat: rates of NADPH oxidation, hyperbolic fit, 23 °C
P450BM-3 [7] = target: T1, P450BM-3; settings: cited from earlier work
ferrous P450BM-3 = settings: surrogate for O2; cited from earlier work
mutants of P450BM-3 = settings: cited from earlier work
P450BM-3 [8] = target: T1, P450BM-3; settings: substrate-bound P450BM-3; cited from earlier work
P450BM-3 [9] = target: T1, P450BM-3; assay type: binding, Bacillus megaterium; settings: read-out: Kd estimate (Kd = koff/kon); from fitted on- and off-rate constants
P450BM-3 [10] = target: T1, P450BM-3; settings: read-out: Kd values in the previous literature; buffer conditions appear to affect these; cited from earlier work
P450BM-3 [11] = target: T1, P450BM-3; assay: Burst experiment: stopped-flow NADPH oxidation with lauric acid; assay type: biochemical, Bacillus megaterium; settings: 2 μM P450BM-3, 500 μM lauric acid, 50 μM NADPH
Method in brief: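 In the stopped-flow instrument, enzyme (4 μM) premixed with 1 mM lauric acid was mixed with 100 μM NADPH, both in 50 mM potassium MOPS pH 7.5. Runs were at 23 °C in rapid-scanning mode, recording spectra from 332–565 nm with kinetic traces taken at individual wavelengths.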

[12] = read-out: Kd (spectral titration), 50 mM potassium MOPS pH 7.4, 23 °C
[13] = d0 vs d23 lauric acid, non-competitive, NADPH oxidation

## CCCCCCCCCCCCOS(=O)(=O)O [dodecyl sulfate]
P450 102A2 (CYP102A2) [1]
  fold lower specificity constant of P450 102A2 than P450BM-3: ~ 500 fold
P450BM-3 [2]; [12]
  Kd: 14 ± 2 µM
P450BM-3 [3]; 2 μM dodecyl sulfate (final)
  eigenvalue (λ) of spectral change, single exponential fit: 127 s⁻¹ and 127 ± 4 s⁻¹
P450BM-3 [3]; 200 μM dodecyl sulfate (final)
  eigenvalue (λ) of spectral change, single exponential fit: 51 ± 4 s⁻¹
P450BM-3 [3]; from binding rate and substrate concentration
  rate constant for substrate binding (kon), rough value: 6e+07 M⁻¹ s⁻¹
P450BM-3 [3]; stopped-flow
  t1/2 of binding spectral changes: 0.006 to 0.025 s
P450BM-3 [4]
  site of hydroxylation: primarily ω−1 hydroxylation
P450 102A2 (CYP102A2) [5]; 37 °C
  apparent specificity constant kcat/S0.5: 1600 M⁻¹ s⁻¹
P450 102A2 (CYP102A2) [5]; spectral binding and NADPH oxidation
  Hill n value: 5.7
P450BM-3 [6]
  Km: 28 ± 1 µM
  kcat: 16.3 ± 0.333 s⁻¹

## CCCCCCCCCCCCCCCC(=O)O [palmitic acid, Palmitic acid]
P450BM-3 [7]
  rate of reduction of iron from the ferric to the ferrous state: 53 to 306 s⁻¹

## CCCCCCCCCCCCCCOS(=O)(=O)O [tetradecyl sulfate]
P450BM-3 [2]
  Kd: 1.4 ± 0.1 µM
P450BM-3 [4]
  site of hydroxylation: primarily ω−1 hydroxylation
P450BM-3 [4]; over the first 100 seconds
  NADPH oxidation accounted for as disappearance of the substrate: 97%
P450BM-3 [6]; with tetradecyl sulfate as substrate
  initial rate of disappearance of NADPH (A340): 1.75 pmol/s

## [C-]#[O+] [CO]
Ferrous P450BM-3
  rate constant for CO binding: 1.6e+06 M⁻¹ s⁻¹

## CCOc1ccc2ccc(=O)oc2c1 [7-ethoxycoumarin]
Mutants of P450BM-3
  KIEs for O-deethylation: 6–17

## d23-Lauric acid [d23 lauric acid]
P450BM-3 [6]
  kcat: 16.2 ± 0.5 s⁻¹

## CCCCCCCCCCCCCCCC(=O)NCC(=O)O [N-palmitoylglycine]
P450BM-3 [6]
  Km: 9 ± 2 µM
  kcat: 9.92 ± 0.667 s⁻¹
P450BM-3 [8]
  rate of change of temperature-dependent spin equilibria: ~ 800 s^−1

## CC(O)CCCCCCCCCC(=O)O (centres unmarked) [11-OH lauric acid]
P450BM-3 [9]
  Kd: 11 µM
P450BM-3 [2]
  type of difference spectrum: Type I
P450BM-3 [2]; [12]
  Kd: 8 ± 2 µM

## CCCCCCCCCCCCCC(=O)O [myristate]
P450BM-3 [10]
  Kd: 0.5 to 78 µM
P450BM-3 [7]
  rate of reduction of iron from the ferric to the ferrous state: 53 to 306 s⁻¹
P450BM-3 [2]
  Kd: 12 µM

## CCCCCCCCCCCC(=O)O [lauric acid]
P450BM-3 [10]
  Kd: 27 to 390 µM
P450BM-3 [7]
  rate of reduction of iron from the ferric to the ferrous state: 53 to 306 s⁻¹
P450BM-3 [2]; [12]
  Kd: 29 µM
P450BM-3 [11]
  kinetic burst: No burst was observed
P450BM-3 [11]; pH 7.5
  rate of NADPH oxidation, steady-state portion: 608 ± 4 min⁻¹
P450BM-3 [4]; LC-MS, 100 μM laurate, 180 second time point
  KIE from rates of formation of hydroxylated laurate products: 1.03
P450BM-3 [6]; [13]
  KIE, ^D(V/K): 0.79 ± 0.07
  KIE, ^DV: 1.19 ± 0.16
P450BM-3 [6]; depending on the assay method
  KIEs, measured with multiple concentrations of d0/d23 laurate: ≤ 1.2
P450BM-3 [6]
  kcat: 19.33 ± 2.5 s⁻¹
